Data set [1] in a line: Permeability on MDCK-MDR1 cell monolayer. It is filed as in vitro ADME. The settings on record: dog; for Papp B→A at 129 min: MDCK-MDR1; for Papp A→B at 129 min: MDCK-MDR1, Papp apical to basolateral, MDCK-MDR1 monolayer, n=3.
A further data set can be described thus: Solubility at pH 7.4. In kind it is physicochemical. The settings on record: 50 mM sodium phosphate buffer. Summed up: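 Working stock was spiked into 50 mM sodium phosphate buffer, pH 7.4, and held 2 h; concentrations up to 100 µM were tested. Samples were centrifuged at 1,000 g for 20 min at room temperature. Supernatant was diluted 1:1 in acetonitrile and quantified by LC-MS/MS (phenyl column, positive-ion MRM, internal standard).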

Data set [2] in a line: Plasma protein binding by equilibrium dialysis, rat plasma. It is filed as in vitro ADME. The settings on record: 10 µM, means±SD, n=6. Summed up: (§1)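 Equilibrium dialysis used plasma (human or rat) spiked with 10 µM test compound in the donor side against phosphate buffer in the acceptor side. Plates were sealed and incubated 6 h at 37°C, 60 rpm, 5% CO2. Diclofenac (5 µM) served as positive control. Bound percentage is given as mean±SD, n=6.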
Background: In equilibrium dialysis only unbound substance equilibrates across the membrane.

Data set [3] can be described thus: Plasma protein binding by equilibrium dialysis, human plasma. Particulars: 10 µM, means±SD, n=6. It is filed as in vitro ADME. Summed up: as §1
In a further data set the test system is MDCK-MDR1 cells. Briefly: Permeability on MDCK-MDR1 cell monolayer. It is filed as in vitro ADME. Particulars: MDCK-MDR1 monolayer, n=3.
Another data set has as its system P-gp. Briefly: Permeability on MDCK-MDR1 cell monolayer. In kind it is in vitro ADME. The settings on record: dog, MDCK-MDR1.
Another data set in a line: Plasma stability, rat. In kind it is in vitro ADME. The essentials: (§2)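 Test-compound-spiked rat or human plasma was incubated 6 h at 37°C. Percent recovery was then determined, reported as mean±SD, n=6.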
A further data set can be described thus: Plasma stability, human. It is filed as in vitro ADME. The essentials: as §2
Data set [4] can be described thus: In vitro metabolism in rat liver microsomes. It is filed as in vitro ADME. A general note: Microsomes from liver hold many membrane-bound enzymes, among them those of drug oxidation.
A short description of data set [5]: In vitro metabolism in human liver microsomes. In kind it is in vitro ADME.
Data set [6] is described as follows: In vitro metabolism in rat hepatocytes. It is filed as in vitro ADME. Particulars: rat, hepatocytes.
Another data set deals with rat hepatocytes. Kind of data set: In vitro metabolism in rat hepatocytes. In kind it is in vitro ADME. The settings on record: rat hepatocytes, 0.5 µM.
Data set [7] can be described thus: In vitro metabolism in human hepatocytes. In kind it is in vitro ADME. Particulars: human, hepatocytes.
For a further data set, the system named is human hepatocytes. Kind of data set: In vitro metabolism in human hepatocytes. The settings on record: human hepatocytes, 0.5 µM, two separate experiments. In kind it is in vitro ADME.
The next data set has as its target CYP2D6 (Homo sapiens, UniProt P10635). Briefly: CYP profiling with purified isozyme. In kind it is in vitro ADME. Particulars: purified human CYP2D6 isozyme (Cypex). The essentials: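 Purified human recombinant CYP isozyme ([…]) was pre-incubated 10 min, then run with 0.5 µM test compound and 2 mM NADPH in phosphate buffer at 37°C. CYP-specific probe substrates were incubated separately. Parent loss over time was measured by LC-MS/MS. Half-life came from nonlinear regression to a first-order decay equation.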

The next data set has as its target CYP3A4 (Homo sapiens, UniProt P08684). Briefly: CYP inhibition in human liver microsomes. It is filed as in vitro ADME.
In the next data set the test system is mice motor coordination. Kind of data set: Rota-rod test. In kind it is in vivo. The settings on record: 10 µg/kg iv, 3, 10 and 30 min after administration. Summed up:
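Adult male Swiss Webster mice (~40 g) were trained 1 day and 1 h before testing. Only those staying ≥1 min without falling were used. Test compound (10 µg/kg) or saline was given iv via the orbital plexus, 6 mice per group. At 3, 10 and 30 min, falls were counted over a 4-min observation, with latency to each fall recorded.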
In general terms: The rotarod test checks motor coordination on a turning rod.

The subject of a further data set is mice. Kind of data set: Acute toxicity test, single dose. The settings on record: for Body temperature: 100 μg/kg ip. In kind it is in vivo. The essentials: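 Female Swiss Webster mice (25–30 g), 6 per condition, got a single ip dose of 100 μg/kg test compound, with saline controls. Behaviour, motor coordination, muscle tone, CNS and autonomic signs, water and food intake and lethality were scored during the first hour, at 2, 4 and 8 h, then daily to day 14. Anal-probe body temperature was taken before dosing and at 30 and 60 min.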

The conditions of data set [8]: cited from earlier work.
Setting [9] is: single dose 100 μg/kg ip, 14 days observation.

Several values for one entry are separate records, joined by “and”; a condition that tells them apart may be missing. Equal values may be shown once. Read-outs that look alike come from different tables or passages of the source.

Consider three compounds from PMC5188857 (Brazilian Journal of Medical and Biological Research, 2016).

What is called Papp B→A is the apparent permeability from the basolateral to the apical side of a cell layer. In general, Papp A→B refers to the apparent permeability from the apical to the basolateral side of a cell layer. A lower Papp A→B goes with slow passage. For orientation: solubility means the dissolved amount per volume that the medium holds. The low end stands for little dissolved substance, the high end for much dissolved substance. As a reminder, the efflux ratio is the permeability from basolateral to apical divided by that in the opposite direction, in the common usage. The term half-life denotes the time needed for the level to fall by half in the phase considered. Usually IC50 stands for the concentration that inhibits the measured activity by half.

Sequence of CYP3A4 (P08684 whole entry): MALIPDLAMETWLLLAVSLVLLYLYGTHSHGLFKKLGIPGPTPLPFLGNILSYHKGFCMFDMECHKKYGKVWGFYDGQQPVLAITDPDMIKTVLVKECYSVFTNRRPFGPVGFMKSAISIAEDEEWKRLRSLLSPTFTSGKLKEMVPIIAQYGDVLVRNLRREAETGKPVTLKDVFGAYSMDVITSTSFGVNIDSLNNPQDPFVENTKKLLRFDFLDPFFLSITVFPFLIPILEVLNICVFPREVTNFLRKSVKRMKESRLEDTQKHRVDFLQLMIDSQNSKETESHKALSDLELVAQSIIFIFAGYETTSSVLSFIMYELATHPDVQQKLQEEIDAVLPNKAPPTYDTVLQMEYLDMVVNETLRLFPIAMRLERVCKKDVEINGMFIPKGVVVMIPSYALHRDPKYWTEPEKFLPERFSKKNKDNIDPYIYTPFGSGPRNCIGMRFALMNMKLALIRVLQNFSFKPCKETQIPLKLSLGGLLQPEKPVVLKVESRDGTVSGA
Sequence of CYP2D6 (P10635 whole entry): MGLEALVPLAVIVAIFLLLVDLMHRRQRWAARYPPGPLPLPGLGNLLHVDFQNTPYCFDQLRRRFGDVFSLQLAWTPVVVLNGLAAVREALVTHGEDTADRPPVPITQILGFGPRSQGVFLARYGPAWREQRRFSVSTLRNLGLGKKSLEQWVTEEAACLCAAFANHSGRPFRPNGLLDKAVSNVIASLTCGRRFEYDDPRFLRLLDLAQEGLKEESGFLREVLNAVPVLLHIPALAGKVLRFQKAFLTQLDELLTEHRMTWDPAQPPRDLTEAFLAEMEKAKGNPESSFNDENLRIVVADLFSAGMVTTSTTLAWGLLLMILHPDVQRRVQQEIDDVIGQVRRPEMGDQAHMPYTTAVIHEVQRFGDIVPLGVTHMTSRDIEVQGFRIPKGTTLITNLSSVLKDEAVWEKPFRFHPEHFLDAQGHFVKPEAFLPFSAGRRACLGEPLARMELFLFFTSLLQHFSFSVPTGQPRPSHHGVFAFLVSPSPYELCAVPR

As for `C=C[C@H]1C[N@@]2CC[C@H]1C[C@@H]2[C@@H](O)c1ccnc2ccc(OC)cc12` [quinidine, reference compound], in data set [1], the Papp B→A at 129 min worked out at 39.5 ± 2.8 ×10⁻⁶ cm/s and the Papp A→B at 129 min stood at 0.19 ± 0.05 ×10⁻⁶ cm/s.
For the compound `COc1ccc(CCN2CCN(c3ccccc3OC)CC2)cc1OC.Cl` [LDT5, 1-(2-methoxyphenyl)-4-[2-(3,4-dimethoxyphenyl)ethyl]piperazine monohydrochloride], the solubility at 2 h in the data set “Solubility at pH 7.4” was no less than 100 µM. In addition, the “Binding to plasma proteins” value came out at 80±2% in [2] and 73±1% in data set [3]. Besides, the Papp B→A at 129 min in data set [1] stood at 32.4 ± 1.1 ×10⁻⁶ cm/s. The Papp A→B at 129 min in [1] is roughly 32 ×10⁻⁶ cm/s. In addition, the “Papp apical to basolateral” value in the data set on MDCK-MDR1 cells is 32.2±1.1 ×10^-6 cm/s. The efflux ratio at 129 min in the data set with P-gp was 1. The recovery at 6 h came to 87 ± 4% in the data set “Plasma stability, rat” and 91 ± 4% in “Plasma stability, human”. The half-life at 0.5 µM is 10 min in data set [4] (male, Sprague Dawley, rat, liver microsomes); greater than 30 min in [5] (both, human, liver microsomes); 11 min in data set [6]; 120 min in data set [7]; 5 min at CYP2D6. The Intrinsic clearance was 6.4 mL·min^-1·g liver^-1 and 6.7 mL·min^-1·g liver^-1 in [4] (rat liver microsomes, 0.5 µM, two separate experiments); less than 0.6 mL·min^-1·g liver^-1 in data set [5] (human liver microsomes, 0.5 µM); greater than 2 mL·min^-1·g liver^-1 in the data set on rat hepatocytes; < 0.2 mL·min^-1·g liver^-1 and 0.22 mL·min^-1·g liver^-1 in the data set on human hepatocytes. The IC50 at CYP3A4 is greater than 100 µM; at CYP3A4 (read-out: IC50 CYP3A4, human liver microsomes, substrate testosterone), greater than 100 µM. Further, the “Effect on motor coordination (rota-rod)” value with mice motor coordination is recorded as “no acute effect on mice motor coordination”. For the same compound, the values for the Body temperature in the data set on mice (30 min after administration) and in the data set with mice (60 min after administration) were 35.5±0.2 °C and 35.17±0.31 °C, respectively. Further, the Changes in behavior result in the data set with mice (setting [9]) is “no changes in behavior”. The Lethality result in the data set with mice (setting [9]) is given as “no lethality”.
`CCOc1ccccc1OCCN[C@H](C)Cc1ccc(OC)c(S(N)(=O)=O)c1` [tamsulosin]: the “Binding to human plasma proteins” value in data set [8] is given as “around 99%”.
